Source: ChEMBL document CHEMBL1138785, “Stereoselective synthesis of sugar-modified enyne analogues of adenosine and uridine. Interaction with S-adenosyl-L-homocysteine hydrolase and antiviral and cytotoxic effects” (J Med Chem, 2004)

What was measured:
HeLa [1] = assay: Minimum inhibitory concentration required to inhibit vesicular stomatitis virus; format: functional; settings: Homo sapiens
Procedure, shortened: (§1)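 HeLa cell cultures infected with vesicular stomatitis virus, Coxsackie B4 virus or respiratory syncytial virus. The read-out is the minimum inhibitory concentration (MIC), with compounds tested up to 100 or 700 μM.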

[2] = Minimum cytotoxic concentration was determined; settings: human
Procedure, shortened: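 Human embryonic lung (HEL) cell cultures, run alongside the CMV (AD-169, Davis) and VZV (OKA, 07/1) antiviral tests. Minimum cytotoxic concentration is the lowest compound level that causes cytotoxicity.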

[3] = system: Human immunodeficiency virus 1; assay: Inhibition concentration required to inhibit HIV-1 was determined by MT-4/MTT assay; format: functional, organism-based
Procedure, shortened: (§2)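 MT-4 cells infected with HIV-1 (strain IIIB) or HIV-2 (strain ROD), with viability read by MTT. The read-out is the 50% inhibitory concentration (IC50). CC50 was measured in MT-4 cells, and the selectivity index was calculated as CC50/IC50.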

HeLa [4] = assay: Minimum inhibitory concentration required to inhibit respiratory syncytial virus; format: functional; settings: Homo sapiens; procedure, shortened: as §1
[5] = system: Human immunodeficiency virus 1; assay: Inhibition concentration required to inhibit HIV-IIIB was determined by MT-4/MTT assay; format: functional, organism-based; procedure, shortened: as §2
[6] = system: Human immunodeficiency virus 2; assay: Inhibition concentration required to inhibit ROD strain was determined by MT-4/MTT assay; format: functional, organism-based; procedure, shortened: as §2
[7] = system: Human immunodeficiency virus 2; assay: Inhibition concentration required to inhibit HIV-2 was determined by MT-4/MTT assay; format: functional, organism-based; procedure, shortened: as §2
MT4 = assay: Ratio of cytotoxicity to antiviral activity was determined; format: functional, Homo sapiens; procedure, shortened: as §2
HeLa [8] = assay: Minimum inhibitory concentration required to inhibit Coxsackie B4 virus; format: functional; settings: Homo sapiens; procedure, shortened: as §1
Adenosylhomocysteinase [9] = target: T1, Adenosylhomocysteinase (Homo sapiens, UniProt P23526)
Target sequence in this assay (P23526 2-432 limits assumed): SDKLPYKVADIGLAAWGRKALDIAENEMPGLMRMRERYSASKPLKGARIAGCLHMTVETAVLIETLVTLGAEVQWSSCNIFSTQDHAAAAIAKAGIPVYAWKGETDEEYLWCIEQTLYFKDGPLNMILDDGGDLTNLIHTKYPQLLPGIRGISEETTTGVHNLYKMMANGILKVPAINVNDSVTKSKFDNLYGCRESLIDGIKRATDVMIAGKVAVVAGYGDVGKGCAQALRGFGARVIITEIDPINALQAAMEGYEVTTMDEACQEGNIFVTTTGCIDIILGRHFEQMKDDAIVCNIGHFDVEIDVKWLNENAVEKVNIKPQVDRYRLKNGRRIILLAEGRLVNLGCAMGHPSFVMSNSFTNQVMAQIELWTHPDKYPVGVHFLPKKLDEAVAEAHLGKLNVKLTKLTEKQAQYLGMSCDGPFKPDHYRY

Cytomegalovirus [10] = assay: Activity against CMV (Davis strain) was determined; format: functional, organism-based; settings: Human betaherpesvirus 5
Procedure, shortened: (§3)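 Human embryonic lung (HEL) cell cultures infected with human cytomegalovirus, AD-169 or Davis strain. The read-out is the 50% effective concentration (EC50). Cytotoxicity was measured in the same cells as the 50% cytotoxic concentration (CC50).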

Adenosylhomocysteinase [11] = target: T1, Adenosylhomocysteinase; assay: Inhibition of recombinant Placental Adenosylhomocysteinase
Target sequence in this assay (P23526 whole entry): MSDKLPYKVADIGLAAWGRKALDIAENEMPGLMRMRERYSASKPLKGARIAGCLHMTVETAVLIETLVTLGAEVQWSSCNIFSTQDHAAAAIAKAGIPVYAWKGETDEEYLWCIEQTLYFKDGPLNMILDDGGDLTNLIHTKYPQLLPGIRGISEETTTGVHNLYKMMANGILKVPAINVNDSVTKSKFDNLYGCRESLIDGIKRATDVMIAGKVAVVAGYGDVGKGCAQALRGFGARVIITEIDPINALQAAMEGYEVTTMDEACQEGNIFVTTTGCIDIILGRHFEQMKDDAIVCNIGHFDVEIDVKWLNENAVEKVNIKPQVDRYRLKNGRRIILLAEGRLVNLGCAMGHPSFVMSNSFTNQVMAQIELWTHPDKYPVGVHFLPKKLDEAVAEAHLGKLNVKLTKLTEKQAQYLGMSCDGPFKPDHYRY

Cytomegalovirus [12] = assay: Activity against CMV (AD-169 strain) was determined; format: functional, organism-based; settings: Human betaherpesvirus 5; procedure, shortened: as §3
Adenosylhomocysteinase [13] = target: T1, Adenosylhomocysteinase; assay: Inhibition of recombinant human placental AdoHcy hydrolase
Procedure, shortened: (§4)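 Recombinant enzyme (2.5 μg) preincubated with inhibitor at 0–200 μM for 0–20 min at 37 °C in 50 mM potassium phosphate, pH 7.2, 1 mM EDTA. Residual synthetic-direction activity was measured with 1 mM Ado and 1 mM Hcy for 1 min at 37 °C, stopped with HClO4, and AdoHcy quantified by reversed-phase HPLC at 258 nm. Ki and kinact came from fitting kobs = kinact[I]/(Ki+[I]).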
Target sequence in this assay (P23526 whole entry): as above

Adenosylhomocysteinase [14] = target: T1, Adenosylhomocysteinase; assay: Rate at which the compound inactivates human placental AdoHcy hydrolase enzyme was determined; format: functional; procedure, shortened: as §4
Target sequence in this assay (P23526 2-432 limits assumed): as the sequence (P23526 2-432 limits assumed) above

SMILES | MIC (HeLa [1]) [µM] | MCC [2] [µM] | IC50 [3] [nM] | MIC (HeLa [4]) [µM] | IC50 [5] [nM] | IC50 [6] [nM] | IC50 [7] [nM] | CC50/IC50 (MT4) | MIC (HeLa [8]) [µM] | K inact (Adenosylhomocysteinase [9]) [min⁻¹] | EC50 (Cytomegalovirus [10]) [nM] | Ki (Adenosylhomocysteinase [11]) [nM] | EC50 (Cytomegalovirus [12]) [nM] | Ki (Adenosylhomocysteinase [13]) [nM] | K inact (Adenosylhomocysteinase [14]) [min⁻¹]
O=c1ccn(C2O[C@H](/C=C/C#CI)[C@@H](O)[C@H]2O)c(=O)[nH]1 (some centres not stated) | > 100 | ≥ 50 | 1800 | > 100 | 1800 | 1800 | 1800 | 3 | > 100 | – | – | – | – | – | –
C#C/C=C/[C@H]1OC(n2cnc3c(N)ncnc32)[C@H](O)[C@@H]1O (some centres not stated) | > 100 | ≥ 350 | – | > 100 | – | – | – | – | > 100 | 2.57 | 30000 | 550 | 50000 | – | –
C#C/C=C\[C@H]1OC(n2ccc(=O)[nH]c2=O)[C@H](O)[C@@H]1O (some centres not stated) | > 100 | ≥ 350 | – | > 100 | – | – | – | 7 | > 100 | – | – | – | – | – | –
C#C/C=C\[C@H]1OC(n2cnc3c(N)ncnc32)[C@H](O)[C@@H]1O (some centres not stated) | > 700 | ≥ 350 | – | > 700 | – | – | – | – | > 700 | – | – | – | – | – | –
Nc1ncnc2c1ncn2C1O[C@H](/C=C/C#CI)[C@@H](O)[C@H]1O (some centres not stated) | > 100 | ≥ 50 | 1100 | > 100 | 1100 | 1100 | 1100 | 7 | > 100 | – | – | – | – | 118000 | 1.49
C#C/C=C/[C@H]1OC(n2ccc(=O)[nH]c2=O)[C@H](O)[C@@H]1O (some centres not stated) | > 700 | ≥ 350 | – | > 700 | – | – | – | – | > 700 | – | – | – | – | – | –
CCOC(=O)/C=C\C#C[C@H]1OC(n2cnc3c(N)ncnc32)[C@H](O)[C@@H]1O (some centres not stated) | – | ≥ 11 | – | – | – | – | – | – | – | – | – | – | – | – | –
